Assay outcomes as filed in PubChem BioAssay.
proCasp7 act: procaspase-7 activators, primary screen, counter-screen for procaspase-3 activator project, biochemical, absorbance, HTS, human; Caspase-7 (Homo sapiens), P55210; recombinant procaspase-7, Ac-DEVD-pNA absorbance 405 nm; D23A/D198A/D206A triple mutant, cannot self-cleave; scale: DMSO 0, 5 µM enzyme 100; activation, % at 8.5 µM; 0.093% of 330,000 active; AID 463210, 2010;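 active means percent activation above the screen-wide mean plus 3 SD, cut at about 25% in these data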
Target sequence (P55210 whole entry D23A/D198A/D206A): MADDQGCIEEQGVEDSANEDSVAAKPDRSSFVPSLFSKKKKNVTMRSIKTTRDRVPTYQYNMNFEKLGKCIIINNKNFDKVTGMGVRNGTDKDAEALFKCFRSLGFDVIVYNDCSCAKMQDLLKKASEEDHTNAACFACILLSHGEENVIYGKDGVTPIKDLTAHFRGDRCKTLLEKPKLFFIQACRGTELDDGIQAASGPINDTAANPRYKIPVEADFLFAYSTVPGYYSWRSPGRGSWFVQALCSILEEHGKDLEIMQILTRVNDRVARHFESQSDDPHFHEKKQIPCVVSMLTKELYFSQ
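System: Procaspase-7 triple mutant (PC-7 D3A); measure: % activation from two-timepoint absorbance difference, scaled to controls; times: 1 h compound preincubation, 2 h substrate cleavage, 25 °C; also added: Ac-DEVD-pNA substrate, 400 µM as added; measured by: Epi-absorbance of released pNA at 405 nm, two timepoints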
bovine MsrA act: bovine MsrA enzyme activators, primary screen, biochemical, absorbance, HTS; purified bovine MsrA, absorbance read-out; AID 602163, 2012; activation, % at 10.6 µM; 0.3% of 360,000 active; Methionine sulfoxide reductase A (Bos taurus); in the data active means activation above about 7.5%
MsrA inh: bovine MsrA enzyme inhibitors, primary screen, biochemical, absorbance, HTS; Methionine sulfoxide reductase A (Bos taurus); 0.75% of 360,000 active; purified bovine MsrA, absorbance read-out; inhibition, % at 15.5 µM; in the data active means inhibition above about 4.5%
TbMetRS inhib: T. brucei MetRS inhibitors, primary screen, biochemical, luminescence | methionyl-tRNA synthetase (Trypanosoma brucei brucei) | purified T. brucei MetRS, ATP depletion, Kinase-Glo luminescence | inhibition, % at 11.9 µM | 0.4% of 360,000 active | AID 624268, 2012;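 active means inhibition above a per-plate cutoff of the control wells' mean inhibition plus 3 SD, cut at about 5.5% in these data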
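Material: T. brucei methionyl-tRNA synthetase, purified; reagent: substrates ATP, L-methionine and bulk Escherichia coli tRNA; dosing: 11.9 µM single point; timing: 15 min plus 2 h at 25 °C; detection: luminescence of leftover ATP; evaluation: % inhibition; control set: DMSO-only wells as low control; replicates: singlicate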
proCasp3 act: activators of human procaspase-3 D3A mutant, primary screen, biochemical, absorbance, PC-3 D3A mutant, single concentration | activation, % at 8.5 µM | Caspase-3 (Homo sapiens), P42574 | recombinant procaspase-3 D3A, Ac-DEVD-pNA absorbance 405 nm | 0.11% of 330,000 active;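 active means activation above the mean of all tested compounds plus 3 SD, cut at about 21% in these data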
Target sequence (P42574 whole entry D9A/D28A/D175A): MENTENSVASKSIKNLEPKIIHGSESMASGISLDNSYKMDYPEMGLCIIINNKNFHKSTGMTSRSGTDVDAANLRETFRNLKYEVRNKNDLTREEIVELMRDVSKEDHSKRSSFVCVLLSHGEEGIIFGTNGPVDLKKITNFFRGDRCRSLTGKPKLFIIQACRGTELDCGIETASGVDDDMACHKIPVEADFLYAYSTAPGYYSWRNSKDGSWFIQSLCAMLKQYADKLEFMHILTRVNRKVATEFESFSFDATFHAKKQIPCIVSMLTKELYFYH
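System: Procaspase-3 D3A mutant. Medium: Zinc-free 300 mM NaCl, 50 mM HEPES, 0.01% Triton X-100. Schedule: 1 h preincubation plus 2 h reaction at 25 °C. Measured by: 405 nm absorbance of p-nitroaniline, reads at 0 and 120 min. Read-out: percent activation relative to control range.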
Tb MetRS conf: T. brucei MetRS inhibitors, confirmation, biochemical, luminescence; AID 624412, 2012; inhibition, % at 11.9 µM; T. brucei MetRS enzyme, luminescence (ATP depletion); 93% of 1,400 active; shares compounds with TbMetRS inhib; in the data active means inhibition above about 7%
Jurkat tox: Jurkat T cell cytotoxicity, cytotoxicity control for T. brucei MetRS inhibitor project, luminescence, high throughput. AID 624413, 2012. inhibition, % at 8.3 µM. shares compounds with TbMetRS inhib. Jurkat cells viability, ATP luminescence. 12% of 1,400 active; in the data active means inhibition above about 15%
TbMetRS FP orth: T. brucei MetRS inhibitors, orthogonal assay for T. brucei MetRS inhibitor project, biochemical, fluorescence polarization | shares compounds with TbMetRS inhib | purified T. brucei MetRS | inhibition, % at 11.9 µM | 44% of 1,400 active; in the data active means inhibition above about 17%
Of the large screens only hits and unclear results are named; the others gave an inactive call (follow-up assays come after a bar, where shown). Rows were chosen to be rich in hits. Some 1.5% of all compounds tested hit in one or more screens of this group.

COC(=O)N1C[C@H](OCCCOCc2ccccc2)[C@H]2C[C@@H]1c1ccccc1O2	none (no result: proCasp7 act, bovine MsrA act, TbMetRS inhib, proCasp3 act)
COc1ccc(OCC(O)CNC(=O)Nc2ccc(F)cc2)cc1 (centres undefined)	TbMetRS inhib 5.7 | Tb MetRS conf 17.6 | Jurkat tox inactive | TbMetRS FP orth inactive
Cc1cccc(NS(=O)(=O)c2c(C)[nH]c(C)c2C(=O)N2CCCC2)c1	TbMetRS inhib 26 | Tb MetRS conf 55 | Jurkat tox inactive | TbMetRS FP orth 20
CC(C)C[C@H]1COc2c(Cl)cccc2S(=O)(=O)N1Cc1cccc(Cl)c1	none (no result: proCasp7 act, bovine MsrA act, TbMetRS inhib, proCasp3 act)
CC(/C=C/c1cccc([N+](=O)[O-])c1)=N\NC(=O)c1ccncc1	none
c1ccc2cc(OCc3nc4ccccc4[nH]3)ccc2c1	TbMetRS inhib 6.0 | Tb MetRS conf 6.8 | Jurkat tox inactive | TbMetRS FP orth inactive
O=C(COC(=O)c1ccc(Cl)c(S(=O)(=O)N2CCOCC2)c1)Nc1ccc2[nH]c(=O)[nH]c2c1	none
COc1ccc(CCCNC(=O)C2(C)Cc3c(-c4cccc(C(N)=O)c4)ccnc3O2)cc1 (centres undefined)	TbMetRS inhib 6.6 (no result: proCasp7 act, proCasp3 act) | Tb MetRS conf inactive | Jurkat tox 49.2 | TbMetRS FP orth inactive
O=C(C[C@H]1C(=O)N(Cc2cccnc2)C[C@@H]1Cc1ccccc1)Nc1ccc(Br)cc1	TbMetRS inhib 41 (no result: proCasp7 act, proCasp3 act) | Tb MetRS conf 67 | Jurkat tox inactive | TbMetRS FP orth 41
COc1ccccc1Cc1c(-c2ccc(F)cc2)nc2c3ccccc3ccn12	none (no result: proCasp7 act, bovine MsrA act, TbMetRS inhib, proCasp3 act)
Cc1cc(NC(=O)c2ccc(Cl)cc2Cl)n(CCC#N)n1	TbMetRS inhib 6.4 | Tb MetRS conf 13.4 | Jurkat tox inactive | TbMetRS FP orth inactive
O=C(NC(CC1=CCCCC1)c1ccccc1)C(F)(F)F (centres undefined)	none (no result: proCasp7 act, bovine MsrA act, TbMetRS inhib, proCasp3 act)
Cc1[nH]n(-c2ccccc2)c(=O)c1C(c1ccc(O)c([N+](=O)[O-])c1)c1c(C)[nH]n(-c2ccccc2)c1=O	TbMetRS inhib 12.9 | Tb MetRS conf inactive | Jurkat tox inactive | TbMetRS FP orth inactive
Oc1ccc(/C=N/Nc2ccnc3cc(Cl)ccc23)cc1O	TbMetRS inhib 5.6 | Tb MetRS conf 13 | Jurkat tox 77 | TbMetRS FP orth 26
Cc1cc(NC(=O)COC(=O)CCCOc2ccc(Cl)cc2C)no1	TbMetRS inhib 6.5 | Tb MetRS conf 11.5 | Jurkat tox inactive | TbMetRS FP orth inactive
Cc1ccc(C(=O)OCC(=O)N2C(C)CCCC2C)cc1S(=O)(=O)N1CCOCC1 (centres undefined)	none
Brc1ccc(OCc2nc3ccccc3[nH]2)cc1	TbMetRS inhib 10.2 | Tb MetRS conf 16.1 | Jurkat tox inactive | TbMetRS FP orth inactive
N#CC1=C(N)Oc2cc(N)ccc2C1c1cc(Br)cs1 (centres undefined)	TbMetRS inhib 43 (no result: proCasp7 act, proCasp3 act) | Tb MetRS conf inactive | Jurkat tox 56 | TbMetRS FP orth inactive
COc1ccc(C(C[N+](=O)[O-])c2c(C)[nH]n(-c3ccccc3)c2=O)cc1 (centres undefined)	none
O=C(Cn1c(NCCO)nc2ccccc21)Nc1cccc(S(=O)(=O)N2CCCC2)c1	TbMetRS inhib 11 | Tb MetRS conf 48 | Jurkat tox inactive | TbMetRS FP orth inactive
C=CCc1cccc(CNc2nc3ccccc3n2CCC)c1O	TbMetRS inhib 19 | Tb MetRS conf 31 | Jurkat tox inactive | TbMetRS FP orth 18
OC(CNc1ccccc1)COc1ccc(OCC(O)CNc2ccccc2)cc1 (centres undefined)	none
O=C(C[C@@H]1CC[C@@H]2[C@H](COC[C@H](O)CN2C(=O)Nc2ccc(F)cc2)O1)NCCc1ccncc1	none (no result: proCasp7 act, bovine MsrA act, proCasp3 act)
Cc1cc(C)n(-c2nnc(C)n2/N=C/c2cc(Br)ccc2OCc2ccccc2)n1	TbMetRS inhib 6.4 | Tb MetRS conf inactive | Jurkat tox inactive | TbMetRS FP orth inactive
O=c1c2c([nH]c3ccc(Br)cc13)CCCC2	TbMetRS inhib 14 | Tb MetRS conf 27 | Jurkat tox inactive | TbMetRS FP orth inactive
Brc1ccc(CN2CCN(c3ncc(Cc4ccccc4)cn3)CC2)cc1	none (no result: proCasp7 act, bovine MsrA act, TbMetRS inhib, proCasp3 act)
Cc1ccc(C)c(OCCC(=O)Nc2cccc(S(=O)(=O)NC3=NCCCCC3)c2)c1	TbMetRS inhib 7.0 | Tb MetRS conf 22 | Jurkat tox inactive | TbMetRS FP orth 18
Cc1ccc2cc(CCNC(=O)C(=O)c3c(C)[nH]c4ccccc34)c(=O)[nH]c2c1	TbMetRS inhib 13 | Tb MetRS conf 31 | Jurkat tox inactive | TbMetRS FP orth inactive
CCOC(=O)CN(C(=O)CSc1nnc2c(n1)[nH]c1ccc(F)cc12)c1ccccc1	TbMetRS inhib 6.3 | Tb MetRS conf 17 | Jurkat tox inactive | TbMetRS FP orth inactive
Cc1ccc2[nH]c(CSc3ccccc3)cc(=O)c2c1	TbMetRS inhib 10.7 | Tb MetRS conf 22.7 | Jurkat tox inactive | TbMetRS FP orth inactive
O=c1c(-c2ccc(F)cc2)[n+]([O-])c2ccccc2n1OCc1ccccn1	none
CCOC(=O)N1CCN(C(=O)c2cc3ccccc3o2)CC1	none
Nc1c(Cl)ncnc1Nc1ccc(C(=O)O)cc1	TbMetRS inhib 45.7 (no result: proCasp7 act, proCasp3 act) | Tb MetRS conf 73.9 | Jurkat tox inactive | TbMetRS FP orth 46.3
COc1cccc(C(c2c(C)[nH]n(-c3ccccc3)c2=O)c2c(C)[nH]n(-c3ccccc3)c2=O)c1O	TbMetRS inhib 8.1 | Tb MetRS conf inactive | Jurkat tox inactive | TbMetRS FP orth inactive
C/C(=C\c1cccc(Br)c1)C(=O)c1c(C)cc(C)[nH]c1=O	none
COc1ccccc1CCC(=O)Nc1cccc(S(=O)(=O)N2CCCCCC2)c1	TbMetRS inhib 5.7 | Tb MetRS conf 28 | Jurkat tox inactive | TbMetRS FP orth inactive
C=CCOc1c(Br)cc(C2NC(=O)NC(C)=C2C(C)=O)cc1OCC (centres undefined)	TbMetRS inhib 7.0 | Tb MetRS conf 14.8 | Jurkat tox inactive | TbMetRS FP orth inactive
O=C(NCC(O)COc1ccc([N+](=O)[O-])cc1)Nc1ccccc1 (centres undefined)	TbMetRS inhib 41.6 | Tb MetRS conf 61.9 | Jurkat tox inactive | TbMetRS FP orth 41.0
N#CC1=C(N)Oc2cc(N)ccc2C1c1cccc(Br)c1 (centres undefined)	TbMetRS inhib 34 (no result: proCasp7 act, proCasp3 act) | Tb MetRS conf inactive | Jurkat tox 75 | TbMetRS FP orth inactive
O=C(CCCSc1nc2ccccc2[nH]1)NC(c1ccccc1)c1ccccc1	none
